# Source: ChEMBL document CHEMBL1127320, “Dual-action cephalosporins incorporating a 3'-tertiary-amine-linked quinolone” (J Med Chem, 1994)
# Columns and labels:
# [1] = Half life was measured as degradation by HPLC analysis.; format: ADME
# Escherichia coli [2] = test: In vitro minimum inhibitory concentration was measured against Escherichia coli TEM-1 (Beta lactamase producer) strain.; format: functional
# Summary of the method: (§1)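 Streptococci were tested on brain heart infusion agar plus 20 units/mL catalase, Proteus on Mueller-Hinton with 3% agar, and others on Mueller-Hinton agar. Inocula were 100-fold-diluted overnight cultures, about 3 × 10^4 CFU/spot, read after overnight incubation at 36 °C.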
# Micrococcus luteus = test: In vitro minimum inhibitory concentration was measured against Micrococcus luteus ATCC 9341 strain.; format: functional; summary of the method: as §1
# Staphylococcus aureus [3] = test: In vitro minimum inhibitory concentration was measured against Staphylococcus aureus smith strain.; format: functional
# Staphylococcus aureus [4] = test: In vitro minimum inhibitory concentration was measured against Staphylococcus aureus 753 (Methicillin resistant) strain.; format: functional
# Proteus vulgaris = test: In vitro minimum inhibitory concentration was measured against Proteus vulgaris 1028BC (beta lactamase producer) strain.; format: functional; summary of the method: as §1
# Klebsiella pneumoniae = test: In vitro minimum inhibitory concentration was measured against Klebsiella pneumoniae A strain.; format: functional; summary of the method: as §1
# Staphylococcus aureus [5] = test: In vitro minimum inhibitory concentration was measured against Staphylococcus aureus 67-0 (Methicillin resistant) strain.; format: functional
# Citrobacter freundii = test: In vitro minimum inhibitory concentration was measured against Citrobacter freundii BS-16 (beta lactamase producer) strain.; format: functional
# Summary of the method: as §1, with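 “MICs were determined by agar dilution with 2-fold dilutions giving final 128–0.0156 µg/mL, extended to 0.000977 µg/mL where needed. Streptococci” for “Streptococci”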
# [6] = test system: Penicillin-binding protein 3 (Escherichia coli); test: Affinity for penicillin binding protein 3 of Escherichia coli UB1005 (DC0) was evaluated.; set-up: unit not given here
# Pseudomonas aeruginosa [7] = test: In vitro minimum inhibitory concentration was measured against Pseudomonas aeruginosa 18S/H strain.; format: functional; summary of the method: as §1
# Enterobacter cloacae [8] = test: In vitro minimum inhibitory concentration was measured against Enterobacter cloacae 5699 strain.; format: functional
# [9] = biological target: T1, Penicillin-binding protein 1A (Escherichia coli K-12) (UniProt P02918); test: Affinity for penicillin binding protein 1a of Escherichia coli UB1005 (DC0) was evaluated.; set-up: unit not given here
# T1 sequence (whole entry): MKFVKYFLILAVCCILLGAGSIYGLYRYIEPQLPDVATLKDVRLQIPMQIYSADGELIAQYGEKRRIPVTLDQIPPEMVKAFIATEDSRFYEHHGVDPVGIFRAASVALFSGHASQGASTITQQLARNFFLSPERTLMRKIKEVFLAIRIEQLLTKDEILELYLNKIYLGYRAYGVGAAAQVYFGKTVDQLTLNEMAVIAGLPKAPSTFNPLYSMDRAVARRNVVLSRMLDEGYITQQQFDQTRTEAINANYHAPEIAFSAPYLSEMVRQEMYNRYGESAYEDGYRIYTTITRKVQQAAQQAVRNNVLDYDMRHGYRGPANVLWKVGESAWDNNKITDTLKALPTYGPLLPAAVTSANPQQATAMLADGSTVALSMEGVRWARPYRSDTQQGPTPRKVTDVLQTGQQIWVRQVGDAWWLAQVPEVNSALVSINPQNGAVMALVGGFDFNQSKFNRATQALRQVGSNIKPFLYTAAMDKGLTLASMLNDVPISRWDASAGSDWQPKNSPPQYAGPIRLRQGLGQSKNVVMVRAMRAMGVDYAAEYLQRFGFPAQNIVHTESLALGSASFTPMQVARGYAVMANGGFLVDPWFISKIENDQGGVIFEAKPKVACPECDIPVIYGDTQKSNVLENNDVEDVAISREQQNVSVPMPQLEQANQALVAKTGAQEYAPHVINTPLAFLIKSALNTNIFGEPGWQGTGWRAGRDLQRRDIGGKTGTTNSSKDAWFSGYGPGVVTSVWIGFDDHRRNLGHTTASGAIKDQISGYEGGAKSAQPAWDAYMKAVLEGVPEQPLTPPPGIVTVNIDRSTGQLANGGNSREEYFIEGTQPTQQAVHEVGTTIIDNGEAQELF
# Summary of the method: (§2)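 Solubilised membranes from sonicated E. coli UB1005 served as the binding-protein source. Binding was read as inhibition of [14C]penicillin G binding.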
# Pseudomonas aeruginosa [10] = test: In vitro minimum inhibitory concentration was measured against Pseudomonas aeruginosa 8780 strain.; format: functional; summary of the method: as §1
# Serratia marcescens = test: In vitro minimum inhibitory concentration was measured against Serratia marcescens 1071(beta lactamase producer) strain.; format: functional; summary of the method: as §1
# [11] = biological target: T2, Penicillin-binding protein 1B (Escherichia coli K-12) (UniProt P02919); test: Affinity for penicillin binding protein 1b of Escherichia coli UB1005 (DC0) was evaluated.; set-up: unit not given here; summary of the method: as §2
# T2 sequence (whole entry): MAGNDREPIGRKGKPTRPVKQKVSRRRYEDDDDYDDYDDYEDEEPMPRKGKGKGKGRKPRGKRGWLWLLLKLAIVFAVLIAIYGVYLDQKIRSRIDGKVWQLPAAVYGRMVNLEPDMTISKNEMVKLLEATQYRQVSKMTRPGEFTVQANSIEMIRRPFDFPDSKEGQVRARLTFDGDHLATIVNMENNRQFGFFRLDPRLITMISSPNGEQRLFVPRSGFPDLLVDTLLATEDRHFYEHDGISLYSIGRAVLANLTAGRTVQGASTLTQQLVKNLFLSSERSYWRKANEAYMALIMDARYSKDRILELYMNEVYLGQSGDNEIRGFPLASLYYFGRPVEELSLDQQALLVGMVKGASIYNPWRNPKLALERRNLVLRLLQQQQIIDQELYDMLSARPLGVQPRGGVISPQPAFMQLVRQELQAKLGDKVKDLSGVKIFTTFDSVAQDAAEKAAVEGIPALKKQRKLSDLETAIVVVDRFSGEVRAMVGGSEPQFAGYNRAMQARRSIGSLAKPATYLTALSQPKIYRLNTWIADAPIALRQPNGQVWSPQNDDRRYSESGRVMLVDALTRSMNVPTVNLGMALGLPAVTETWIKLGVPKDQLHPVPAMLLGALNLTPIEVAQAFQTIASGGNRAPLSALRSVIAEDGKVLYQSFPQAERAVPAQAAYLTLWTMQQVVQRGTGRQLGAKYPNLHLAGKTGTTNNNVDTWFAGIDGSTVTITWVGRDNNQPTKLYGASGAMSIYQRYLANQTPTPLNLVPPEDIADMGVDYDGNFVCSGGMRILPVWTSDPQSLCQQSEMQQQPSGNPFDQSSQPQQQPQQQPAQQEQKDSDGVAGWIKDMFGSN
# Enterobacter cloacae [12] = test: In vitro minimum inhibitory concentration was measured against Enterobacter cloacae p99 (beta lactamase producer) strain.; format: functional
# Streptococcus pneumoniae = test: In vitro minimum inhibitory concentration was measured against Streptococcus pneumoniae 6301 strain; format: functional; summary of the method: as §1
# Escherichia coli [13] = test: In vitro minimum inhibitory concentration was measured against Escherichia coli ATCC 25922 strain.; (</=); format: functional
# Summary of the method: as §1, with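 “MICs were determined by agar dilution with 2-fold dilutions giving final 128–0.0156 µg/mL, extended to 0.000977 µg/mL where needed. Streptococci” for “Streptococci”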
# [14] = biological target: T3, Peptidoglycan D,D-transpeptidase MrdA (Escherichia coli K-12) (UniProt P0AD65); test: Affinity for penicillin binding protein 2 of Escherichia coli UB1005 (DC0) was evaluated.; set-up: unit not given here; summary of the method: as §2
# T3 sequence (whole entry): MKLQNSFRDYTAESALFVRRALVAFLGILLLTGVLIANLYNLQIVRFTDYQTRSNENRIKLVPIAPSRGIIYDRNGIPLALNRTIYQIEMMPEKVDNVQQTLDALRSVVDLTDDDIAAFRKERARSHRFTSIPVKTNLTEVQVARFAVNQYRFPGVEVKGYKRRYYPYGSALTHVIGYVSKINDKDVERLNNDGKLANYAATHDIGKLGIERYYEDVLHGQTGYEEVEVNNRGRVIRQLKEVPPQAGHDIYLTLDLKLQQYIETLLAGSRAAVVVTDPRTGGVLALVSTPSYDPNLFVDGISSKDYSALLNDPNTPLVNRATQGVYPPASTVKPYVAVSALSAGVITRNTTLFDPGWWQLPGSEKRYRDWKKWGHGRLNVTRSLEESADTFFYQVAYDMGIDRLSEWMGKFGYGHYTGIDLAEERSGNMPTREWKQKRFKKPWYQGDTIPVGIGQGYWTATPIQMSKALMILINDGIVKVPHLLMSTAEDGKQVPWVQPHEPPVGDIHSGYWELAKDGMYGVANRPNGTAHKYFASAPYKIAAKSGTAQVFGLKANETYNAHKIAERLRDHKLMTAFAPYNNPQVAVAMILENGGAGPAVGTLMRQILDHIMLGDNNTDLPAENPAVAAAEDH
# Escherichia coli [15] = test: In vitro minimum inhibitory concentration was measured against Escherichia coli 257 strain; (</=); format: functional
# Summary of the method: as §1, with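 “MICs were determined by agar dilution with 2-fold dilutions giving final 128–0.0156 µg/mL, extended to 0.000977 µg/mL where needed. Streptococci” for “Streptococci”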
# Proteus mirabilis = test: In vitro minimum inhibitory concentration was measured against Proteus mirabilis 90 strain.; format: functional; summary of the method: as §1
# Escherichia coli [16] = test: Minimum inhibitory concentration for DC2, a permeability mutant
# Summary of the method: as §1, with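 “MICs were determined by agar dilution with 2-fold dilutions giving final 128–0.0156 µg/mL, extended to 0.000977 µg/mL where needed. Streptococci” for “Streptococci”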
# Streptococcus pyogenes = test: In vitro minimum inhibitory concentration was measured against Streptococcus pyogenes 4 strain.; format: functional; summary of the method: as §1
# Enterococcus faecalis = test: In vitro minimum inhibitory concentration was measured against Enterococcus faecalis ATCC 29212 strain.; format: functional; summary of the method: as §1
compound,measurement,setting,value
CCN1CCN(C(=O)N[C@@H](C(=O)N[C@@H]2C(=O)N3C(C(=O)O)=C(CN4CCN(c5cc6c(cc5F)c(=O)c(C(=O)O)cn6C5CC5)CC4)CS[C@H]23)c2ccc(O)cc2)C(=O)C1=O,half-life,[1],60 h
same,MIC,Escherichia coli [2],0.031 µg/mL
same,MIC,Micrococcus luteus,0.5 µg/mL
same,MIC,Staphylococcus aureus [3],2 µg/mL
same,MIC,Staphylococcus aureus [4],2 µg/mL
same,MIC,Proteus vulgaris,0.063 µg/mL
same,MIC,Klebsiella pneumoniae,0.5 µg/mL
same,MIC,Staphylococcus aureus [5],16 µg/mL
same,MIC,Citrobacter freundii,0.063 µg/mL
same,Binding affinity,[6],2
same,MIC,Pseudomonas aeruginosa [7],2 µg/mL
same,MIC,Enterobacter cloacae [8],0.125 µg/mL
same,Binding affinity,[9],> 100
same,MIC,Pseudomonas aeruginosa [10],8 µg/mL
same,MIC,Serratia marcescens,0.25 µg/mL
same,Binding affinity,[11],> 100
same,MIC,Enterobacter cloacae [12],≤ 0.016 µg/mL
same,MIC,Streptococcus pneumoniae,0.125 µg/mL
same,MIC,Escherichia coli [13],< 0.016 µg/mL
same,Binding affinity,[14],> 100
same,MIC,Escherichia coli [15],< 0.016 µg/mL
same,MIC,Proteus mirabilis,1 µg/mL
same,MIC,Escherichia coli [16],0.25 µg/mL
same,MIC,Streptococcus pyogenes,0.125 µg/mL
same,MIC,Enterococcus faecalis,16 µg/mL
